# Measurements published in ChEMBL document CHEMBL5143736, “Discovery and Optimization of a Synthetic Class of Nectin-4-Targeted CD137 Agonists for Immuno-oncology” (J Med Chem, 2022).
# Activity calls are given as the source filed them. The rule behind the calls is not given here.
# Key:
# [1] = target: T1, Tumor necrosis factor receptor superfamily member 9 (Homo sapiens, UniProt Q07011); experiment: Agonist activity at recombinant human CD137 expressed in Jurkat T cells co-expressing response element driven luciferase reporter gene co-cultured with Nectin-4 expressing mouse MC38 cells assessed as luminescence measured after 6 hrs by luciferase reporter gene based co-culture assay; format: cell-based; details: filed as agonist, DDE = dose-dependent effect
# How it was run: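 Jurkat cells carrying human CD137 and a CD137 response-element luciferase reporter, cocultured for 6 h at 37 °C, 5% CO2 with 10,000 MC38 cells engineered to express mouse Nectin-4 (parental MC38 as negative line). Bio-Glo luminescence read-out, as fold induction over no-test-article wells. Mean of n = 2.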
# PBMC [2] = experiment: […] activity in human PBMC stimulated with anti-CD3-mediated CD137 expression in cocultured with […] cell line assessed as increase in secretion of IFN gamma incubated for 48 hrs by Luminex assay; format: functional, cell-based; details: DDE = dose-dependent effect
# How it was run: (§1)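 Healthy-donor PBMCs were thawed into R10 medium and cocultured with HT1376 cells at 10:1 effector:target (1×10^5 PBMC:1×10^4 tumor cells per well). Soluble anti-CD3 OKT3 (100 ng/mL) was added on day 0, then compound, 37 °C, 5% CO2. Supernatant IFNγ and IL-2 taken at 24 and 48 h, measured by Luminex. Four-parameter fit, n = 3, repeated in multiple donors.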
# [3] = target: T1, Tumor necrosis factor receptor superfamily member 9; experiment: Binding affinity to human recombinant CD137 by surface plasmon resonance analysis
# How it was run: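 Biacore T200 SPR, human CD137, 25 °C. Peptide series in PBS/0.05% Tween 20 with 0.5% DMSO: top 500 nM (threefold) or 10 μM (twofold), 6 further dilutions. Flow 90 μL/min, 60 s association, 100–600 s dissociation, glycine pH 2 regeneration. DMSO-corrected and double-referenced; kinetic fit gives ka, kd, KD.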
# [4] = target: T1, Tumor necrosis factor receptor superfamily member 9; experiment: Agonist activity at human CD137 expressed in human HT-1376 cells measured after 6 hrs by […] microplate reader assay; format: cell-based; details: filed as agonist
# PBMC [5] = experiment: […] activity in human PBMC stimulated with anti-CD3-mediated CD137 expression in cocultured with […] cell line assessed as increase in secretion of IL2 incubated for 48 hrs by Luminex assay; format: functional, cell-based; details: DDE = dose-dependent effect; how it was run: as §1
# Nectin-4 = target: T2, Nectin-4 (Homo sapiens, UniProt Q96NY8); experiment: Binding affinity to human Nectin-4 assessed as dissociation constant using 1:1 Nectin-4/CD137 by surface plasmon resonance analysis
# T2 sequence (Q96NY8 whole entry): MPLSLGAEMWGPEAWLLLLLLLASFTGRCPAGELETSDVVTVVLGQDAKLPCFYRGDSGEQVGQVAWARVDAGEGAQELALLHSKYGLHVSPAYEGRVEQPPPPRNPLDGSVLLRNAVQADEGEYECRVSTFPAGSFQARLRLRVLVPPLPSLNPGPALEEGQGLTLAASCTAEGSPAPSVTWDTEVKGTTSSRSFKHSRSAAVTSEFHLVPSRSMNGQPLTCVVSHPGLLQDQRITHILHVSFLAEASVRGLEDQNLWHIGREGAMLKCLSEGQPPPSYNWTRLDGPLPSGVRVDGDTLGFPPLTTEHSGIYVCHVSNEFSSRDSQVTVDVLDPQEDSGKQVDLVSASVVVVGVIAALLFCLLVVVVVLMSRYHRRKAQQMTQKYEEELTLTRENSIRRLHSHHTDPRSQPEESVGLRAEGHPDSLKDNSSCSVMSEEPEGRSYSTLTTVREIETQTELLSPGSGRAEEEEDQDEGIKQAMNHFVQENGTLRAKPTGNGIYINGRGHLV
# How it was run: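 SPR kinetics against human Nectin-4 (residues 32–349, baculovirus/Sf21-expressed, FLAG-tagged), 25 °C. Top 100 nM with 6 further twofold dilutions, 50 μL/min, 60 s association, 400–1200 s dissociation, DMSO-corrected. At least four concentrations used to obtain kon, koff and KD.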
# [6] = target: T1, Tumor necrosis factor receptor superfamily member 9; experiment: Agonist activity at human CD137 expressed in human NCI-H292 cells measured after 6 hrs by […] microplate reader assay; format: cell-based; details: filed as agonist
# T1 sequence (Q07011 whole entry): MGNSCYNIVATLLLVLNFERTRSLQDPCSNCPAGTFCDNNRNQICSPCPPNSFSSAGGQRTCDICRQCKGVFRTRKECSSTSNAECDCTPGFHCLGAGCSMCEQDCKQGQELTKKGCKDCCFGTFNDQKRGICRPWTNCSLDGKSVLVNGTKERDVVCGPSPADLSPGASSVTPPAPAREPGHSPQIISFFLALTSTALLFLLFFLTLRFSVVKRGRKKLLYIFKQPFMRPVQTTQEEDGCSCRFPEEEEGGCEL
smiles,measurement,setting,value
CCCC[C@@H]1NC(=O)[C@H](Cc2ccc(O)cc2)NC(=O)[C@@H]2CCCN2C(=O)[C@H](CC(=O)O)NC(=O)[C@H](C)NC(=O)[C@H](Cc2ccccc2)NC(=O)[C@@H]2CSCCC(=O)N3CN(CN(C3)C(=O)CCSC[C@@H](C(=O)N[C@@H](CNC(=O)CCOCCOCCOCCOCCOCCOCCOCCOCCOCCOCCOCCOCCn3cc(CCC(=O)NCCC(=O)N(C)CC(=O)N(C)CC(=O)N(C)CC(=O)N(C)CC(=O)N(C)CC(=O)N(C)CC(=O)N(C)CC(=O)N(C)CC(=O)N(C)CC(=O)N(C)CC(=O)N[C@H]4CSCCC(=O)N5CN6CN(C5)C(=O)CCSC[C@H](NC(=O)[C@@H](CC(=O)O)NC(=O)[C@H](Cc5cccc7ccccc57)NC(=O)[C@@H]5CCCN5C4=O)C(=O)N[C@@H](CCSC)C(=O)N[C@@H](CCCCNC(=N)N)C(=O)N[C@@H](CC(=O)O)C(=O)N[C@@H](Cc4c[nH]c5ccccc45)C(=O)N[C@@H](CO)C(=O)N[C@@H]([C@@H](C)O)C(=O)N4CCC[C@H]4C(=O)N4C[C@H](O)C[C@H]4C(=O)N[C@@H](Cc4c[nH]c5ccccc45)C(=O)N[C@H](C(N)=O)CSCCC6=O)nn3)C(N)=O)NC1=O)C(=O)CCSC[C@H](NC(=O)[C@H](C)NC(C)=O)C(=O)NC([C@@H](C)CC)C(=O)N[C@@H](CCC(=O)O)C(=O)N[C@@H](CCC(=O)O)C(=O)NCC(=O)N[C@@H](CCC(N)=O)C(=O)N[C@@H](Cc1ccc(O)cc1)C(=O)N2 (some centres not stated),Activity,[1],Dde
same,Activity,PBMC [2],Dde
same,Kd,[3],108 nM
same,Activity,[4],Active
same,Activity,PBMC [5],Dde
same,Kd,Nectin-4,2.8 nM
same,Activity,[6],Active
